Experimental data: ChEMBL document CHEMBL4017510, “Nitazoxanide Analogs Require Nitroreduction for Antimicrobial Activity in Mycobacterium smegmatis” (J Med Chem, 2017)
≈ marks a conversion by molar mass, not a printed value. Calls of active or inactive are those of the source.

Legend:
[1] = test system: Streptococcus agalactiae; test: Antibacterial activity against Streptococcus agalactiae NEM316 by resazurin microdilution assay; type: functional
Method in brief: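 S. agalactiae NEM316 in Todd−Hewitt broth at 37 °C. Compounds were tested as 2-fold dilutions in 96 wells with an inoculum of about 1 × 10^3 UFC per well. Controls without antibiotic or without bacteria were included. Resazurin 0.003% final. MIC was the lowest concentration preventing the color change from blue to pink.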

[2] = test system: Mycolicibacterium smegmatis; test: Drug metabolism in Mycobacterium smegmatis assessed as hydroxyl […] formation after 3 hrs by LC-MS/MS analysis; type: ADME
Method in brief: (§1)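 M. smegmatis wild type or transposon mutant 126E6 was grown in 7H9 to OD600 0.6 at 37 °C. 5 mL aliquots received 0.3 mg of compound or none and were incubated 3 h. Cultures were sonicated, cleared and filtered (0.45 μm), then mixed with acetonitrile/methanol/water. Analysis was aqueous normal-phase LC with ESI QTOF, reported as ion counts per mL, including the hydroxylamine intermediate (m/z 372.0012).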

[3] = Drug metabolism in Mycobacterium smegmatis 126E6 assessed as NfnB-mediated hydroxyl […] formation after 3 hrs by LC-MS/MS analysis; type: ADME; details: mycolicibacterium smegmatis; method in brief: as §1
[4] = test system: Mycolicibacterium smegmatis; test: Antibacterial activity against Mycobacterium smegmatis harboring 126E6 mutant at 51.6 uM measured after 24 hrs by resazurin microdilution assay; type: functional
Method in brief: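 Hypersensitivity screen of the M. smegmatis Tn611 transposon mutant collection. Wells receive 2 μL from each mutant in Middlebrook 7H9 with ADC, 0.05% Tween 80, kanamycin and PANTA, with compound at 20 μg/mL final. Drug-free plates serve as growth controls. Plates are incubated 48 h at 37 °C, with resazurin (0.003% final) added at 24 h. Clones failing to grow are scored.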

[5] = test system: Mycolicibacterium aurum; test: Antibacterial activity against Mycobacterium aurum after overnight incubation by resazurin microdilution assay; type: functional
Method in brief: (§2)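 Mycobacteria were cultured in Middlebrook 7H9 with ADC and glycerol, at 32 °C for M. marinum (4 days) or with overnight incubation for M. aurum. Resazurin microdilution used 2-fold dilutions and about 1 × 10^3 UFC per well, with growth and medium controls. Resazurin 0.003% final. MIC defined as the lowest concentration preventing the blue-to-pink change.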

[6] = test system: Staphylococcus aureus; test: Antibacterial activity against Staphylococcus aureus by resazurin microdilution assay; type: functional
Method in brief: (§3)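 Clinical isolates were grown at 37 °C in Mueller−Hinton broth. Two-fold dilutions were made in 96-well plates and inoculated with about 1 × 10^3 UFC per well. Growth controls (no antibiotic) and medium controls (no bacteria) were included. Resazurin was added to 0.003% final. MIC was the lowest concentration that prevented the blue-to-pink color change.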

[7] = test system: Mycolicibacterium aurum; test: Growth inhibition of Mycobacterium aurum at 0.4 uM after overnight incubation by resazurin microdilution assay relative to control; type: functional; details: read-out: GI
Method in brief: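 Single-concentration screen at 0.15 μg/mL (average 0.4 μM). M. aurum (20-fold dilution of an OD600 0.2–0.3 culture) was grown in 7H9 with 0.1% casitone, 0.5% glycerol, OADC and 0.002% resazurin for 18 h at 37 °C. Read-out was ΔOD (OD570 − OD604). Percent viability was normalized to DMSO (100%) and kanamycin (0%) controls.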

[8] = test system: Pseudomonas aeruginosa; test: Antibacterial activity against Pseudomonas aeruginosa by resazurin microdilution assay; type: functional; method in brief: as §3
[9] = test system: Mycobacterium avium; test: Antibacterial activity against Mycobacterium avium after 7 days by resazurin microdilution assay; type: functional; details: 168 h
Method in brief: (§4)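 Two-fold drug dilutions in 96-well plates with species-appropriate medium. Each well receives an inoculum of about 1 × 10^3 UFC. Each plate has a no-drug growth control and a no-bacteria medium control. Resazurin is added to 0.003% final. Incubation time and temperature vary by species. MIC is the lowest concentration preventing the blue-to-pink (resorufin) colour change.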

[10] = test system: Mycolicibacterium smegmatis; test: Antibacterial activity against Mycobacterium smegmatis MC2 155 by resazurin microdilution assay; type: functional; details: str. MC2 155; method in brief: as §4
[11] = test system: Klebsiella aerogenes; test: Antibacterial activity against Enterobacter aerogenes by resazurin microdilution assay; type: functional; method in brief: as §3
[12] = test system: Escherichia coli; test: Antibacterial activity against Escherichia coli after 6 hrs by resazurin microdilution assay; type: functional
Method in brief: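 Clinical isolate of E. coli in Mueller−Hinton broth at 37 °C, 6 h incubation. Two-fold dilution series in 96-well plates with about 1 × 10^3 UFC per well. Growth and medium-only controls were run. Resazurin at 0.003% final. MIC taken as the lowest concentration blocking reduction of resazurin (blue) to resorufin (pink).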

[13] = test system: Klebsiella pneumoniae; test: Antibacterial activity against Klebsiella pneumoniae by resazurin microdilution assay; type: functional; method in brief: as §3
[14] = test system: Vero; test: Cytotoxicity against African green monkey Vero cells; type: cell-based; details: Chlorocebus sabaeus
[15] = test system: Mycobacterium tuberculosis; test: Antibacterial activity against Mycobacterium tuberculosis H37Rv after 7 days by resazurin microdilution assay; type: functional; details: 168 h; method in brief: as §4
[16] = test system: Mycolicibacterium smegmatis; test: Antibacterial activity against Mycobacterium smegmatis harboring 126E6 mutant measured after 24 hrs by resazurin microdilution assay; type: functional; method in brief: as §4
[17] = test system: Mycobacterium marinum; test: Antibacterial activity against Mycobacterium marinum after 4 days by resazurin microdilution assay; type: functional; details: 96 h; method in brief: as §2

CCCOc1ccc(C(=O)Nc2ncc([N+](=O)[O-])s2)cc1Br
MIC [1]: > 129 µM | Drug metabolism [2]: Metabolite_Notdetected | Drug metabolism [3]: Metabolite_Detected | Activity [4]: Active | MIC [5]: 1 µM (≈ 0.386 µg/mL) | MIC [6]: 2.33 µM (≈ 0.9 µg/mL) | inhibition of growth at 0.4 µM [7]: > 40% | MIC [8]: > 129 µM | MIC [9]: 77.7 µM (≈ 30 µg/mL) | MIC [10]: > 129 µM | MIC [11]: > 129 µM | MIC [12]: > 129 µM | MIC [13]: > 129 µM | IC50 [14]: > 100 µM | MIC [15]: 77.6 µM (≈ 30 µg/mL) | MIC [16]: 10.1 µM (≈ 3.9 µg/mL) | MIC [17]: 4.03 µM (≈ 1.56 µg/mL)

O=C(Nc1ncc([N+](=O)[O-])s1)c1ccccc1OC(F)(F)F
MIC [1]: > 93.6 µM | MIC [5]: 4.65 µM (≈ 1.55 µg/mL) | MIC [6]: 48.8 µM (≈ 16.3 µg/mL) | inhibition of growth at 0.4 µM [7]: > 40% | MIC [8]: 93.6 µM (≈ 31.2 µg/mL) | MIC [9]: 11.7 µM (≈ 3.9 µg/mL) | MIC [10]: 75 µM (≈ 25 µg/mL) | MIC [11]: > 93.6 µM | MIC [12]: > 93.6 µM | MIC [13]: > 93.6 µM | MIC [15]: 75 µM (≈ 25 µg/mL) | MIC [16]: 19.6 µM (≈ 6.53 µg/mL) | MIC [17]: 9 µM (≈ 3 µg/mL)

O=C(Nc1ncc([N+](=O)[O-])s1)c1ccc(Cl)cc1Cl
MIC [1]: > 93 µM | MIC [5]: 2.45 µM (≈ 0.779 µg/mL) | MIC [6]: 6.2 µM (≈ 1.97 µg/mL) | inhibition of growth at 0.4 µM [7]: > 40% | MIC [8]: 93 µM (≈ 29.6 µg/mL) | MIC [9]: 46.6 µM (≈ 14.8 µg/mL) | MIC [10]: 78.5 µM (≈ 25 µg/mL) | MIC [11]: > 93 µM | MIC [12]: > 93 µM | MIC [13]: > 93 µM | IC50 [14]: > 100 µM | MIC [15]: 78.5 µM (≈ 25 µg/mL) | MIC [16]: 18.6 µM (≈ 5.92 µg/mL) | MIC [17]: 18.8 µM (≈ 5.98 µg/mL)
